What was measured:
[1] = Inhibition of p38 at 1 uM
[2] = Passive permeability in canine kidney cells; format: ADME, cell-based, Canis lupus familiaris; conditions: dog; read-out: permeability
[3] = target: Angiopoietin-1 receptor (Homo sapiens) (UniProt Q02763); assay: Inhibition of TEK at 1 uM
[4] = target: Phosphatidylinositol 4,5-bisphosphate 3-kinase catalytic subunit alpha isoform (Mus musculus, UniProt P42337); assay: Inhibition of mouse PI3Kalpha after 30 mins by fluorescence polarization assay
Procedure, shortened: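 Mouse PI3Kα 0.5 nM with 30 μM PIP₂, 5 mM MgCl₂, 200 μM ATP, 30 min at room temperature (~22 °C); stopped with 10 mM EDTA. Then 3 min with detector mix of 480 nM GST-Grp1 PH domain and 12 nM TAMRA-PIP₃. Fluorescence polarization read in 50 mM Hepes pH 7.4, 150 mM NaCl, 5 mM DTT, 0.05% CHAPS. Duplicate points, nonlinear regression fit.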

[5] = target: High affinity nerve growth factor receptor (Homo sapiens, UniProt P04629); assay: Inhibition of TrkA
[6] = target: Serine/threonine-protein kinase PAK 4 (Homo sapiens) (UniProt O96013); assay: Inhibition of PAK4 at 1 uM
[7] = Inhibition of PRKCB2 at 1 uM
[8] = target: Glycogen synthase kinase-3 beta (Homo sapiens, UniProt P49841); assay: Inhibition of GSK3-beta
[9] = target: Rho-associated protein kinase 1 (Homo sapiens) (UniProt Q13464); assay: Inhibition of ROCK1 at 1 uM
[10] = target: Cyclin-dependent kinase 2/cyclin A (Homo sapiens) (UniProt P24941+P20248+P78396); assay: Inhibition of CDK2/cyclinA at 1 uM; format: protein-complex assay
Aurora kinase A = target: T1, Aurora kinase A (Homo sapiens, UniProt O14965); assay: Inhibition of Aurora A
T1 sequence (O14965 whole entry): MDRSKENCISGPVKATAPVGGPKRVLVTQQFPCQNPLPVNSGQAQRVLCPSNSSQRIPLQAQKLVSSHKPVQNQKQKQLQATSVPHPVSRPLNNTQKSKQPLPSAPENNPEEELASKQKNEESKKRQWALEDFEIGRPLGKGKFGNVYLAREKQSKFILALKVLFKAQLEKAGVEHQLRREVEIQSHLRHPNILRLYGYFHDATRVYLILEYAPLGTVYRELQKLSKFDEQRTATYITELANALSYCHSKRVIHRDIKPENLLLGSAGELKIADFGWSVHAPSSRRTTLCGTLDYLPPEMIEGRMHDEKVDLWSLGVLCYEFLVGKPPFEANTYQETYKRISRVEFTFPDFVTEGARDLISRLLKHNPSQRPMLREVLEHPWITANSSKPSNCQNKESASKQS

[11] = target: T2, 3-phosphoinositide-dependent protein kinase 1 (Homo sapiens, UniProt O15530); assay: Inhibition of PDK1-mediated AKT1 phosphorylation at T308 in human H460 cells after 2 hrs by ELISA; format: cell-based
T2 sequence (O15530 whole entry): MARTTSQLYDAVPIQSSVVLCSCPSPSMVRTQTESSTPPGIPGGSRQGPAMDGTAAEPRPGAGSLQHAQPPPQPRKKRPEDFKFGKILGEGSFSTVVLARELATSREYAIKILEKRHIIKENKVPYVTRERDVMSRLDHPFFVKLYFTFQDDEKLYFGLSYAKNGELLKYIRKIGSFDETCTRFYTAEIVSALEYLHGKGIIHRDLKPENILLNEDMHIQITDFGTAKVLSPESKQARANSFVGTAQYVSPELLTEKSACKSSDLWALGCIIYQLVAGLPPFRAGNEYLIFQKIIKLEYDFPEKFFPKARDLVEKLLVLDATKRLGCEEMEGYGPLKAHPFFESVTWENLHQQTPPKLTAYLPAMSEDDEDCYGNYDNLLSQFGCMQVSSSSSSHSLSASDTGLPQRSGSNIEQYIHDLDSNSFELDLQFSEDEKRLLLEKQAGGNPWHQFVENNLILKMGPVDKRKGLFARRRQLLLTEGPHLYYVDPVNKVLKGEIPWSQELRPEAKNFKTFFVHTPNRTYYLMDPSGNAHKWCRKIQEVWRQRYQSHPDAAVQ
Procedure, shortened: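 Cells seeded at 50,000 per well and left to adhere overnight. Inhibitor was added as a 3-fold serial dilution from 0.0169 nM to 10 μM for 2 h, then cells were lysed. Lysates were tested in a commercial pAKT-T308 sandwich ELISA per the kit protocol. IC50 from duplicates, each run repeated at least twice.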

[12] = target: Epidermal growth factor receptor (Homo sapiens) (UniProt P00533); assay: Inhibition of EGFR at 1 uM
[13] = target: Proto-oncogene tyrosine-protein kinase Src (Homo sapiens) (UniProt P12931); assay: Inhibition of SRC at 1 uM
Chain of Proto-oncogene tyrosine-protein kinase Src (Homo sapiens) (P12931 2-536 limits assumed): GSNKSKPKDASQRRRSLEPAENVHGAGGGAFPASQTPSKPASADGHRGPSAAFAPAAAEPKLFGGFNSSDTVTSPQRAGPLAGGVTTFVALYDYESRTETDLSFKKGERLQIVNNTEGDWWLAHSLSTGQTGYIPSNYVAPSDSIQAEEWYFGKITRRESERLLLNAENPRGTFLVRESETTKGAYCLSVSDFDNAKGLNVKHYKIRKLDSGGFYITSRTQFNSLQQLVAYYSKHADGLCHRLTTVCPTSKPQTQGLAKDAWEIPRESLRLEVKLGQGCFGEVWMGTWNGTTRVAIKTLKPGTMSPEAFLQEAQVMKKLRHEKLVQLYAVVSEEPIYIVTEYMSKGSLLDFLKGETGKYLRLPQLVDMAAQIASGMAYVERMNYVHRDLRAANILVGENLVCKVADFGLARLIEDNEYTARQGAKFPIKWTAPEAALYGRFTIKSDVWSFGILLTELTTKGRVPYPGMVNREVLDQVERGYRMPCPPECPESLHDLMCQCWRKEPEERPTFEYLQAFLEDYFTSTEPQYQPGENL

Chain of Glycogen synthase kinase-3 beta (P49841 whole entry): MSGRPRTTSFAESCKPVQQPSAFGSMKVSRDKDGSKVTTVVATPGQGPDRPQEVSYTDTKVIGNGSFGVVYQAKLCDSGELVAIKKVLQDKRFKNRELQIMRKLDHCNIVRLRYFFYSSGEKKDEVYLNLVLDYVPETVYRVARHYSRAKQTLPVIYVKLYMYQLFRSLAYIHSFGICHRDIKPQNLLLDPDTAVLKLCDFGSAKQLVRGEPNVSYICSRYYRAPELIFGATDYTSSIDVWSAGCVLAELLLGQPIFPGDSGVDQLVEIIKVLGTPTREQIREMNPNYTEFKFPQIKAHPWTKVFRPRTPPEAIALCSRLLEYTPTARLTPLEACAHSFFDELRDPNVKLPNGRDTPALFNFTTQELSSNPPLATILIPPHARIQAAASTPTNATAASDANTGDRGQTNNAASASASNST
Chain of Angiopoietin-1 receptor (Homo sapiens) (Q02763 whole entry, canonical isoform): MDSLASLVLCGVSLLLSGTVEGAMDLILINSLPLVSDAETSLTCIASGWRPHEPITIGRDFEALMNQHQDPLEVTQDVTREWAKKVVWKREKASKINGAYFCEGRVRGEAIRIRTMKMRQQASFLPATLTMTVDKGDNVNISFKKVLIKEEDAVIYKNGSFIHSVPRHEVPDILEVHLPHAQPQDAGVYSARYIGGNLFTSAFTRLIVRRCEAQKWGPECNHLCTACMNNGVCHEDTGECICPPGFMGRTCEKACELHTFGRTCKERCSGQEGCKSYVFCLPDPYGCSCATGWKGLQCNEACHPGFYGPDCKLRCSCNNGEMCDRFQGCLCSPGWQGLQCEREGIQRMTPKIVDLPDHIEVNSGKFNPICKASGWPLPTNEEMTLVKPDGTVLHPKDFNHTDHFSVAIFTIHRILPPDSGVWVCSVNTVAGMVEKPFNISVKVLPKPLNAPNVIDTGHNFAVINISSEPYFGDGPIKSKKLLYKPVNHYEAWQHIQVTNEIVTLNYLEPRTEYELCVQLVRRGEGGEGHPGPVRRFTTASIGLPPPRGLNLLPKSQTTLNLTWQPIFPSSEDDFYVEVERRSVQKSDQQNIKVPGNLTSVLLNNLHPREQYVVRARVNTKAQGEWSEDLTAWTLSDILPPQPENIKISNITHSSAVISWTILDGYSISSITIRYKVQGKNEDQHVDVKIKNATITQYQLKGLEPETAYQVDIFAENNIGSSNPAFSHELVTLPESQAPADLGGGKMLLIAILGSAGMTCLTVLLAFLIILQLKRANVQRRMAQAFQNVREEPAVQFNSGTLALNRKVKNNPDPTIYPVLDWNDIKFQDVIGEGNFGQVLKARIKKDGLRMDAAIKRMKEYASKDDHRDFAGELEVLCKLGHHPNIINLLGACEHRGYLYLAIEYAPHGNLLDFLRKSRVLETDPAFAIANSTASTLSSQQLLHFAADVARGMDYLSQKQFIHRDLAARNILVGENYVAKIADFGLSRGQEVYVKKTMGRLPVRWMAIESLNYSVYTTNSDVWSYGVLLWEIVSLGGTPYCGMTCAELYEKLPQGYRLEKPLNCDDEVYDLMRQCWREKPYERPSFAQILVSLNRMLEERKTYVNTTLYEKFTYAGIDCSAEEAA
Chain of High affinity nerve growth factor receptor (P04629 whole entry): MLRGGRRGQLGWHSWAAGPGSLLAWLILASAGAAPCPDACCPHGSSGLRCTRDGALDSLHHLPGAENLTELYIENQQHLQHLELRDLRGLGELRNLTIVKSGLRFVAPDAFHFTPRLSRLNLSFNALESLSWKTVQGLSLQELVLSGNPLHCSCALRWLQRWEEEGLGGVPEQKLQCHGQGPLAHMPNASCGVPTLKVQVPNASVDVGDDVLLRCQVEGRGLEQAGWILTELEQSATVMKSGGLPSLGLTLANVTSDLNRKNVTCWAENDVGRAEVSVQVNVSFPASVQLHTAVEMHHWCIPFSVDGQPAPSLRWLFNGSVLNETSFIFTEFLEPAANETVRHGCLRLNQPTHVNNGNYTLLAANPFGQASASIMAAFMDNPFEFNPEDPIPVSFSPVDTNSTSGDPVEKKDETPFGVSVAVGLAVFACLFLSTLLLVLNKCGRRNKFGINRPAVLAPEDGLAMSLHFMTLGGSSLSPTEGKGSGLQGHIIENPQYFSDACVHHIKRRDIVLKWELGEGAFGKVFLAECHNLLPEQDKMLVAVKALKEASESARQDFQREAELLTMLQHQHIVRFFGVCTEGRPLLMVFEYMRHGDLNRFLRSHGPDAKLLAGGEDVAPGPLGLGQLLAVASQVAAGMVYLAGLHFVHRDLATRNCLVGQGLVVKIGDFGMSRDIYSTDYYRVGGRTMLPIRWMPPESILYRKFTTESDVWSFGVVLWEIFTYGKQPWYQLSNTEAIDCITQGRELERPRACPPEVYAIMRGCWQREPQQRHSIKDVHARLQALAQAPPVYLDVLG
Chain of Epidermal growth factor receptor (Homo sapiens) (P00533 whole entry): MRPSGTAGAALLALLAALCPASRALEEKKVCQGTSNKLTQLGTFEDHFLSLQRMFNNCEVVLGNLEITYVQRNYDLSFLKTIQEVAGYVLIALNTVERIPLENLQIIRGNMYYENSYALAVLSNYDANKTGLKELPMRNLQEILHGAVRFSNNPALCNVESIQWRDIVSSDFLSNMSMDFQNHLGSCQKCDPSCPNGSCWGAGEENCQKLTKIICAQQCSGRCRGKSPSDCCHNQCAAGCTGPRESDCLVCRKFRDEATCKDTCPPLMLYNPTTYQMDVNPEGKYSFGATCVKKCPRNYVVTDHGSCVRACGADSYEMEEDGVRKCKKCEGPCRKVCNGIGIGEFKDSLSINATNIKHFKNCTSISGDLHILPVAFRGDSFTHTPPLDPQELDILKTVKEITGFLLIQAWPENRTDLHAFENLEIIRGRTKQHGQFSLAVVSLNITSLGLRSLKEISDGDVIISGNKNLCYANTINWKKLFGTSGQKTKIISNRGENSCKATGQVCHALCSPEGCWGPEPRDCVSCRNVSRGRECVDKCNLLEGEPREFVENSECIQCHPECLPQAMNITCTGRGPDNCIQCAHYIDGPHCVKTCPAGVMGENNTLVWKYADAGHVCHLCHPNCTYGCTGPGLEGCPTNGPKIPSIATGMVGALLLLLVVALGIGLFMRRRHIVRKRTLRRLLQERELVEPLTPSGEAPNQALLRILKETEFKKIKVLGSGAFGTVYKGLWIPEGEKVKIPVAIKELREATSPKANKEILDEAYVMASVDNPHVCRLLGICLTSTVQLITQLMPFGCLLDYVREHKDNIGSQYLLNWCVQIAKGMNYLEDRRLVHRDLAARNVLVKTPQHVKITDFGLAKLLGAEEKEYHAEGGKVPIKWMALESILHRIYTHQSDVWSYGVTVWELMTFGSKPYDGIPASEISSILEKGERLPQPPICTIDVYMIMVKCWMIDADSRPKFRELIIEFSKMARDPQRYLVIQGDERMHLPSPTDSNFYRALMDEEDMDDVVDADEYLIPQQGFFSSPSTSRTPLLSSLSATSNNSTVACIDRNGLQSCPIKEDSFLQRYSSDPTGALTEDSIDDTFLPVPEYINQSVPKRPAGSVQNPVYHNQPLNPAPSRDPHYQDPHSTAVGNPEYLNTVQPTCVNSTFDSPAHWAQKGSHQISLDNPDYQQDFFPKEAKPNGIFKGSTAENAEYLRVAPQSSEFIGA
Chain of Serine/threonine-protein kinase PAK 4 (Homo sapiens) (O96013 whole entry, looked up): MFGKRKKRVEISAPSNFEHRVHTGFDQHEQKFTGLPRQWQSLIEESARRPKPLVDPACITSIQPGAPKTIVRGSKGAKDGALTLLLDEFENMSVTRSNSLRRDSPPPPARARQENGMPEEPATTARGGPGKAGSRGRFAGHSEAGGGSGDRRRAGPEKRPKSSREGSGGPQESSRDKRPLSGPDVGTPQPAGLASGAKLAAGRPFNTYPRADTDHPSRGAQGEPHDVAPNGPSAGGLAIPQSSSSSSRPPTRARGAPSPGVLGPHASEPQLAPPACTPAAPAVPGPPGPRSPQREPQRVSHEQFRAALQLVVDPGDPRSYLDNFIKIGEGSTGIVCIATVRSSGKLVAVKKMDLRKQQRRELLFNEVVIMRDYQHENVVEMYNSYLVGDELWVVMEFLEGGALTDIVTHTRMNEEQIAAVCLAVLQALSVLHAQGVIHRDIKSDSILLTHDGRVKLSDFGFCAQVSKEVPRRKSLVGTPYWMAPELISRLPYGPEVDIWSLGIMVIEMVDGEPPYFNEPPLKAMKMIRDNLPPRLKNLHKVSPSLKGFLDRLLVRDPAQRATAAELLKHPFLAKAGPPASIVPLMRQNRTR

Structure (SMILES)	inhibition [1]	Papp [2]	inhibition [3]	Ki [4]	IC50 [5]	inhibition [6]	inhibition [7]	IC50 [8]	inhibition [9]	inhibition [10]	IC50 (Aurora kinase A)	IC50 [11]	inhibition [12]	inhibition [13]
CC(=O)N1CC[C@@H](Nc2cncc(C(=O)c3cn(C(C)C)c4ncnc(N)c34)n2)[C@H]1c1ccc(F)cc1	-1%	11 ×10⁻⁶ cm/s	19%	1300 nM	620 nM	46%	15%	340 nM	5%	34%	460 nM	160 nM	1%	21%
CC(=O)N1CC[C@@H](Nc2cncc(C(=O)c3cn(C(C)C)c4ncnc(N)c34)n2)[C@H]1c1ccccc1	0%	11 ×10⁻⁶ cm/s	5%	1900 nM	910 nM	25%	1%	860 nM	-5%	12%	820 nM	320 nM	-2%	14%
CC(C)n1cc(C(=O)c2cncc(N[C@@H]3CCN(C=O)[C@@H]3c3ccc(F)cc3)n2)c2c(N)ncnc21	6%	11 ×10⁻⁶ cm/s	10%	130 nM	200 nM	63%	14%	180 nM	4%	44%	140 nM	120 nM	7%	29%
